The nature of experiment [1]: Anticancer activity against human HT1080 cells assessed as growth inhibition at 100 uM after 24 hrs by sulforhodamine B assay. Conditions: HT-1080, 24 h. The format is functional. For orientation: Sulforhodamine B stains cellular protein and so reports cell mass.
The test system of experiment [2] is A549. The experiment in a line: Anticancer activity against human A549 cells assessed as growth inhibition at 100 uM after 24 hrs by sulforhodamine B assay. The format is functional. Conditions: A549, 24 h.
Experiment [3] is described as follows: Anticancer activity against human HCT116 cells assessed as growth inhibition at 100 uM after 24 hrs by sulforhodamine B assay. The format is functional. The following applies: HCT-116, 24 h.
A short description of experiment [4]: Anticancer activity against human PC3 cells assessed as growth inhibition at 100 uM after 24 hrs by sulforhodamine B assay. The format is functional. The following applies: PC-3, 24 h.
Experiment [5] is described as follows: Cytotoxicity against human FR2 cells assessed as growth inhibition after 24 hrs by sulforhodamine B assay. The format is cell-based. Conditions: FR2, 24 h.
The nature of experiment [6]: Anticancer activity against human PC3 cells assessed as growth inhibition after 24 hrs by sulforhodamine B assay. The format is functional, cell-based. The following applies: PC-3, 24 h. Summed up: (§1)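 SRB assay on human cancer cell lines over a range of concentrations; inhibitory values calculated from concentration–response data, mean ± SD of three experiments.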

Experiment [7] concerns A549. The experiment in a line: Anticancer activity against human A549 cells assessed as growth inhibition after 24 hrs by sulforhodamine B assay. The format is functional, cell-based. The following applies: A549, 24 h. Summed up: as §1
The nature of experiment [8]: Anticancer activity against human HCT116 cells assessed as growth inhibition after 24 hrs by sulforhodamine B assay. The format is functional, cell-based. Conditions: HCT-116, 24 h. Summed up:
as §1

In experiment [9] the test system is T47D. The experiment in a line: Anticancer activity against human T47D cells assessed as growth inhibition after 24 hrs by sulforhodamine B assay. The format is functional, cell-based. The method in brief: as §1

In ChEMBL document CHEMBL3745626, “Synthesis of β-boswellic acid derivatives as cytotoxic and apoptotic agents” (Bioorg Med Chem Lett, 2016) one finds inhibition and IC50 data, which are given here for 20 molecules.

The structures appear in SMILES notation. A value given as a limit tells only on which side of the number the result lay.

For orientation: inhibition means the change of the read-out against control, counted positive when it falls. In the case of `COC(=O)[C@@]1(C)C(=O)CC[C@]2(C)[C@H]3CC=C4[C@@H]5[C@@H](C)[C@H](C)CC[C@]5(C)CC[C@@]4(C)[C@]3(C)CC[C@@H]12`, the inhibition at 100 µM in experiment [1] is 21%; in [2], 56%; in experiment [3], 58%; in experiment [4], 44%.

For the molecule `COC(=O)[C@@]1(C)C(=O)/C(=C/c2ccc(OC(F)(F)F)cc2)C[C@]2(C)[C@H]3CC=C4[C@@H]5[C@@H](C)[C@H](C)CC[C@]5(C)CC[C@@]4(C)[C@]3(C)CC[C@@H]12`, the inhibition at 100 µM in [1] worked out at 78%; in experiment [2], 14%; in experiment [3], 0%; in experiment [4] it was 35%.

`COC(=O)[C@@]1(C)C(=O)/C(=C/c2ccc(Cl)cc2)C[C@]2(C)[C@H]3CC=C4[C@@H]5[C@@H](C)[C@H](C)CC[C@]5(C)CC[C@@]4(C)[C@]3(C)CC[C@@H]12`: the inhibition at 100 µM came to 6% in experiment [1], 7% in experiment [2], 0% in experiment [3] and 10% in experiment [4].

Regarding `COC(=O)[C@@]1(C)C(=O)/C(=C/c2cc(OC)cc(OC)c2)C[C@]2(C)[C@H]3CC=C4[C@@H]5[C@@H](C)[C@H](C)CC[C@]5(C)CC[C@@]4(C)[C@]3(C)CC[C@@H]12`, the inhibition at 100 µM was determined as 17% in experiment [1], 55% in experiment [2], 21% in experiment [3] and 41% in experiment [4].

As for `COC(=O)[C@@]1(C)C(=O)/C(=C/c2cccc([N+](=O)[O-])c2)C[C@]2(C)[C@H]3CC=C4[C@@H]5[C@@H](C)[C@H](C)CC[C@]5(C)CC[C@@]4(C)[C@]3(C)CC[C@@H]12`, the inhibition at 100 µM was determined as 13% in experiment [1], 0% in experiment [2], 6% in experiment [3] and 10% in [4].

For `COC(=O)[C@@]1(C)C(=O)/C(=C/c2ccccc2F)C[C@]2(C)[C@H]3CC=C4[C@@H]5[C@@H](C)[C@H](C)CC[C@]5(C)CC[C@@]4(C)[C@]3(C)CC[C@@H]12`, the inhibition at 100 µM came out at 23% in experiment [1], 47% in experiment [2], 0% in experiment [3] and 44% in [4].

Take `COC(=O)[C@@]1(C)C(=O)/C(=C/c2ccco2)C[C@]2(C)[C@H]3CC=C4[C@@H]5[C@@H](C)[C@H](C)CC[C@]5(C)CC[C@@]4(C)[C@]3(C)CC[C@@H]12`: the inhibition at 100 µM in [1] amounted to 16%; in experiment [2] it was 48%; in experiment [3], 18%; in [4] it was 44%.

As to `COC(=O)[C@@]1(C)C(=O)/C(=C/c2ccc(C)cc2)C[C@]2(C)[C@H]3CC=C4[C@@H]5[C@@H](C)[C@H](C)CC[C@]5(C)CC[C@@]4(C)[C@]3(C)CC[C@@H]12`, the inhibition at 100 µM is 26% in experiment [1], 28% in experiment [2], 20% in experiment [3] and 11% in [4].

In general, IC50 refers to the concentration that gives 50% inhibition. As for `COC(=O)[C@@]1(C)C(=O)/C(=C/c2ccccn2)C[C@]2(C)[C@H]3CC=C4[C@@H]5[C@@H](C)[C@H](C)CC[C@]5(C)CC[C@@]4(C)[C@]3(C)CC[C@@H]12`, the IC50 in experiment [5] was 59 µM; in [6] it was 24.4 µM; in [7], 26.1 µM; in experiment [8], 7.2 µM; in experiment [9] it was 15.6 µM. In addition, the inhibition at 100 µM was determined as 95% in [1], 100% in [2], 100% in [3] and 100% in experiment [4].

In the case of `COC(=O)[C@@]1(C)C(=O)/C(=C/c2cccs2)C[C@]2(C)[C@H]3CC=C4[C@@H]5[C@@H](C)[C@H](C)CC[C@]5(C)CC[C@@]4(C)[C@]3(C)CC[C@@H]12`, the inhibition at 100 µM was determined as 37% in experiment [1], 42% in experiment [2], 40% in experiment [3] and 19% in [4].

As to `COC(=O)[C@@]1(C)C(=O)/C(=C/c2cc(C(F)(F)F)cc(C(F)(F)F)c2)C[C@]2(C)[C@H]3CC=C4[C@@H]5[C@@H](C)[C@H](C)CC[C@]5(C)CC[C@@]4(C)[C@]3(C)CC[C@@H]12`, the inhibition at 100 µM was found to be 0% in experiment [1], 5% in experiment [2], 10% in experiment [3] and 7% in [4].

Take `COC(=O)[C@@]1(C)C(=O)/C(=C/c2ccc3ccccc3n2)C[C@]2(C)[C@H]3CC=C4[C@@H]5[C@@H](C)[C@H](C)CC[C@]5(C)CC[C@@]4(C)[C@]3(C)CC[C@@H]12`: the inhibition at 100 µM in experiment [1] was found to be 43%; in [2], 37%; in [3], 37%; in [4] it was 44%.

`COC(=O)[C@@]1(C)C(=O)/C(=C/c2cccc(Br)c2)C[C@]2(C)[C@H]3CC=C4[C@@H]5[C@@H](C)[C@H](C)CC[C@]5(C)CC[C@@]4(C)[C@]3(C)CC[C@@H]12`: the inhibition at 100 µM in experiment [1] stood at 15%; in experiment [2], 14%; in [3], 8%; in experiment [4], 6%.

`COC(=O)[C@@]1(C)C(=O)/C(=C/c2ccccc2[N+](=O)[O-])C[C@]2(C)[C@H]3CC=C4[C@@H]5[C@@H](C)[C@H](C)CC[C@]5(C)CC[C@@]4(C)[C@]3(C)CC[C@@H]12`: the inhibition at 100 µM in experiment [1] came to 100%; in experiment [2], 42%; in experiment [3] it was 21%; in [4], 11%.

In the case of `COC(=O)[C@@]1(C)C(=O)/C(=C/c2ccc(Cl)cc2Cl)C[C@]2(C)[C@H]3CC=C4[C@@H]5[C@@H](C)[C@H](C)CC[C@]5(C)CC[C@@]4(C)[C@]3(C)CC[C@@H]12`, the concentration for half-maximal inhibition (IC50) was over 100 µM in experiment [5]; 69.5 µM in experiment [6]; 56.1 µM in [7]; over 100 µM in experiment [8]; over 100 µM in [9]. Besides, the inhibition at 100 µM in experiment [1] stood at 100%; in experiment [2] it was 97%; in experiment [3] it was 49%; in experiment [4] it was 79%.

`COC(=O)[C@@]1(C)C(=O)/C(=C/c2ccc(F)c(Br)c2)C[C@]2(C)[C@H]3CC=C4[C@@H]5[C@@H](C)[C@H](C)CC[C@]5(C)CC[C@@]4(C)[C@]3(C)CC[C@@H]12`: the inhibition at 100 µM in [1] turned out to be 43%; in [2] it was 47%; in [3], 27%; in [4], 40%.

On to `COC(=O)[C@@]1(C)C(=O)/C(=C/c2ccc([N+](=O)[O-])cc2)C[C@]2(C)[C@H]3CC=C4[C@@H]5[C@@H](C)[C@H](C)CC[C@]5(C)CC[C@@]4(C)[C@]3(C)CC[C@@H]12`, for which the inhibition at 100 µM was determined as 36% in experiment [1], 47% in [2], 30% in experiment [3] and 52% in experiment [4].

For `COC(=O)[C@@]1(C)C(=O)/C(=C/c2ccc(F)cc2F)C[C@]2(C)[C@H]3CC=C4[C@@H]5[C@@H](C)[C@H](C)CC[C@]5(C)CC[C@@]4(C)[C@]3(C)CC[C@@H]12`, the inhibition at 100 µM in experiment [1] is 0%; in experiment [2], 33%; in experiment [3], 32%; in [4] it was 20%.

As to `COC(=O)[C@@]1(C)C(=O)/C(=C/c2ccccc2Cl)C[C@]2(C)[C@H]3CC=C4[C@@H]5[C@@H](C)[C@H](C)CC[C@]5(C)CC[C@@]4(C)[C@]3(C)CC[C@@H]12`, the inhibition at 100 µM came out at 21% in experiment [1], 0% in experiment [2], 0% in experiment [3] and 25% in [4].

Regarding `COC(=O)[C@@]1(C)C(=O)/C(=C/c2c(Cl)cccc2Cl)C[C@]2(C)[C@H]3CC=C4[C@@H]5[C@@H](C)[C@H](C)CC[C@]5(C)CC[C@@]4(C)[C@]3(C)CC[C@@H]12`, the inhibition at 100 µM in [1] was determined as 99%; in experiment [2] it was 74%; in experiment [3], 57%; in experiment [4], 24%.
